The source of these data is PubChem BioAssay.

Experiment [1] is described as follows: inhibitors of TNFa-induced NFkB p65 translocation, primary screen, imaging, HUVEC, MLSMR starter and 10KST1 sets (AID 438;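 active = inhibition above 20% together with a positive visual image hit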;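 note: compound added about 3h40 before a 20 min TNFalpha stimulation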;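 for inhibition: signal is the nuclear over cytoplasmic p65 intensity ratio per well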). Conditions: HUVEC TNFa-induced p65 nuclear translocation; cell count: measured here: nuclei count (cytotoxicity indicator), at 2.08 µM; inhibition: at 2 µM, stronger effect = higher value, 0% TNFa-plus-vehicle, 100% no-TNFa wells.
Experiment [2] in a line: endothelial E-selectin expression blockers – imaging, HUVEC, immunofluorescence, MLSMR starter and 10KST1 sets, primary screen (AID 487;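 active = visually confirmed hit in the image check and inhibition above 20%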;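 for inhibition: signal is fraction of cell area covered by stained E-selectin grains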;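 for nuclei count: 100% = median nuclei count of all wells on the same plate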). The settings on record: HUVEC TNFalpha-induced E-selectin immunofluorescence imaging, at 2 µM; inhibition: stronger effect = higher value; nuclei count: measured here: cell number, toxicity.
Experiment [3] is described as follows: Primary imaging screen for DUSP6 inhibitors that restore phospho-Erk in transfected HeLa cells, chemical complementation (AID 609;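 active = compounds giving at least 50% inhibition in the cell-based MKP-3 phosphatase rescue imaging test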;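 for inhibition: phospho-Erk level distribution per well compared with pooled transfected vehicle control wells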). Conditions: HeLa MKP-3 transfected, phospho-Erk imaging KS statistic, at 10 µM, cells stimulated with TPA for 15 min.
The target of experiment [4] is Dual specificity protein phosphatase 6 (Homo sapiens) (UniProt Q16828). The experiment is described as above. Conditions: HeLa MKP-3 transfected, phospho-Erk imaging KS statistic; at 10 µM; stronger effect = higher value; cells stimulated with TPA for 15 min.
Sequence of Dual specificity protein phosphatase 6 (Homo sapiens) (Q16828 whole entry, looked up): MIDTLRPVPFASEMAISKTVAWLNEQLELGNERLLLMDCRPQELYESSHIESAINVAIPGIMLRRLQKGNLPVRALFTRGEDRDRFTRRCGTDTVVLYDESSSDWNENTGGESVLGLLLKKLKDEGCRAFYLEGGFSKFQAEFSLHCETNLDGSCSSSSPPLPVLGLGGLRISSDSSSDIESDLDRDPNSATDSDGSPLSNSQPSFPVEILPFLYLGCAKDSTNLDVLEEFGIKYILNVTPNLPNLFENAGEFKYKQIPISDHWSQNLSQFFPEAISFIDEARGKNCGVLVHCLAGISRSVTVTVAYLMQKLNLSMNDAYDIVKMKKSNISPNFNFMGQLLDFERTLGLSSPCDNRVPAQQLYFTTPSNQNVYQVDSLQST
For experiment [5], the target named is Voltage-gated potassium channel subunit beta-2 (Rattus norvegicus) (UniProt P62483). Description: inhibitors of rat Kvbeta2 reductase activity – biochemical, NADPH fluorescence, primary screen (AID 622;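 active = fluorescence slope higher than the sample average by over 3 SD, cut at about -0.22 in these data, passing the limit was not always enough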;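 note: slope of raw intensity against log time taken from 70 to 1610 s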). The settings on record: recombinant KvBeta, 4-cyanobenzaldehyde reduction, at 10 µM, stronger effect = higher value.
Sequence of Voltage-gated potassium channel subunit beta-2 (Rattus norvegicus) (P62483 whole entry, looked up): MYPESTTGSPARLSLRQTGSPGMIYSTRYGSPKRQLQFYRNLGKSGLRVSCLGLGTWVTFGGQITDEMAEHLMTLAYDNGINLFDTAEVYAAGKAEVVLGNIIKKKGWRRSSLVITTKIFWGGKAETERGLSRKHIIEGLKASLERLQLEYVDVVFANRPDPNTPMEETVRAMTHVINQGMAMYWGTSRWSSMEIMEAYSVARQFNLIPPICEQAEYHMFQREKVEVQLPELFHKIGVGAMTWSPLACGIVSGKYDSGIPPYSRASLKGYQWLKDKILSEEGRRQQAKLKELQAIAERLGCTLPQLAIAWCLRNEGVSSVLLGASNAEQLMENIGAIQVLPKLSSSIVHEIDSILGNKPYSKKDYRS
Experiment [6] shares this target. Description: enhancers of rat Kvbeta2 NADPH turnover – biochemical, NADPH fluorescence, primary screen (AID 623;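 active = NADPH fluorescence slope more negative than the mean of all samples by about 3 SD, 99.7% confidence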;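 note: fluorescence intensity change per second fitted from 20 to 320 s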). The settings on record: Recombinant KvBeta, NADPH fluorescence decrease slope, 10 min; at 10 µM; stronger effect = lower value.
For experiment [7], the target named is Muscarinic acetylcholine receptor M4 (Homo sapiens) (UniProt P08173). Description: M4-linked GIRK flux change, two-sided – cell-based, HEK293 M4/GIRK, thallium flux, BTC-AM, M4 allosteric agonist project, primary screen (AID 625;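 active = fluorescence slope after compound addition differing from the mean of all tested samples at 99.7% confidence, mostly higher but some lower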;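 note: thallium influx through GIRK channels coupled to M4 in HEK293 cells with BTC-AM dye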). Conditions: at 10 µM, actives lie on both sides. In outline: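 Assay system: HEK293 cells with M4 receptor and GIRK channels / Controls: carbachol and DMSO controls / Schedule: 1 h dye loading, 2 min kinetic read / Technique: kinetic fluorescence with BTC-AM dye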
Sequence of Muscarinic acetylcholine receptor M4 (Homo sapiens) (P08173 whole entry, looked up): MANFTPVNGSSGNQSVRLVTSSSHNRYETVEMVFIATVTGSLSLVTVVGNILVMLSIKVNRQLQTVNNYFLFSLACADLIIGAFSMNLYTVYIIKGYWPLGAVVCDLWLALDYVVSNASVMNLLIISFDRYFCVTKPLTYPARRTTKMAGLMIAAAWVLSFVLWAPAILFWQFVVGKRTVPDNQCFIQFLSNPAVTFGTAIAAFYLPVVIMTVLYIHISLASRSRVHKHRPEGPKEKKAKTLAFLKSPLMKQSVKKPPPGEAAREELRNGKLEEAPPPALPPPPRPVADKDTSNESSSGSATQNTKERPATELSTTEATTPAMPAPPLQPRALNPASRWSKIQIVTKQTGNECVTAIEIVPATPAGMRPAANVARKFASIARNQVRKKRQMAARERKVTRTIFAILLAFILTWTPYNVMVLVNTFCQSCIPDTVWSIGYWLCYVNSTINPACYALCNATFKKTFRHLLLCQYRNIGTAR

The nature of experiment [8]: inhibitors of larval lipid processing in zebrafish, primary screen, whole organism, PED6 fluorescence, gall bladder and intestine (AID 686;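 active = a full or partial loss of lipid-probe fluorescence in the fish gall bladder, intestine or both, judged by eye; inactive = no fluorescence loss, or compound toxic to the fish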;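 note: larvae 5 to 7 days old with five fish per well; signal comes from phospholipase A2 cleavage of quenched PED6 carried via bile; overnight exposure to compound and PED6 before scoring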). Conditions: Zebrafish larvae PED6 lipid processing, fluorescence scoring; screened at 20 µM (by protocol). The method in brief:
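Doses: 20 µM single dose. Test system: live zebrafish larvae aged 5-7 days, whole organism. Quantity: five larvae per well. Measured by: By-eye fluorescence microscopy. Reagent: ingested quenched lipid PED6 at 100 nM. Read-out: visual per-well fluorescence inhibition score. Times: overnight exposure of larvae to compound plus PED6.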

The nature of experiment [9]: loss of swimming-algae plug formation – whole organism, Chlamydomonas reinhardtii, WT vs cilia-less mutant, absorbance, 96-well, primary screen (AID 463189).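 Note: 0% = wild type cc124 cells in DMSO and 100% = ciliumless bld1 mutant cells.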 Conditions: Chlamydomonas reinhardtii gravitaxis, OD600 absorbance, 2 days; at 10 µM; stronger effect = higher value.
Where [10] appears, read: measured here: cell density z-score.
Setting [11] is: measured here: nuclear c-Myc green intensity z-score.
[12] abbreviates: measured here: nuclear pErk red intensity z-score, stronger effect = higher value.

The source made the active and inactive calls.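 Rule for the calls, unless noted: active = inhibition at or above 50% relative to wild type and mutant plate controls; inactive = inhibition below 50%.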

As for `CCCCCOc1ccc(C(=O)NCC(=O)NCC(=O)OCC)cc1`, in [1], the cell count is 715. The inhibition (commonly the relative decrease from the control value, in per cent) in experiment [1] was 9.7% (inactive); in experiment [2], -113% (inactive); in experiment [4] it was 1.63% (inactive); in experiment [9], -5.95% (inactive). The molecule further returned a nuclei count in experiment [2] of 150%. In addition, the z-score in experiment [3] (setting [10]) is -0.426; in experiment [3] (setting [11]), -0.0633; in experiment [3] (setting [12]), -0.949. For the same molecule, the results for the fluorescence slope in experiment [5] and in experiment [7] were -0.417 (inactive) and 0.00389 (inactive), respectively. Besides, in experiment [6], the NADPH fluorescence slope is -6e-05 (inactive). The result in experiment [8] was inactive.

On to `CCOc1ccccc1C(=O)NCCCCCC(=O)O`, for which, in [1], the cell count worked out at 421. The inhibition was -9.4% (inactive) in experiment [1], -419% (inactive) in experiment [2], 1.42% (inactive) in experiment [4] and 0.493% (inactive) in [9]. In experiment [2], this molecule showed a nuclei count of 193%. Also, the z-score in experiment [3] (setting [10]) is 0.279; in [3] (setting [11]) it was -0.756; in experiment [3] (setting [12]) it was 0.2. The fluorescence slope in experiment [5] was -0.472 (inactive); in experiment [7], 0.00537 (inactive). The NADPH fluorescence slope in experiment [6] was -9.6e-05 (inactive). In addition, in experiment [8], the outcome was inactive.

In the case of `COc1ccc2nc(SCC(=O)O)nc(C)c2c1`, in experiment [1], the cell count worked out at 472. In addition, the inhibition in experiment [1] is -2.5% (inactive); in [2] it was -119% (inactive); in experiment [4], -2.29% (inactive); in experiment [9], 25.2% (inactive). The molecule further displayed a nuclei count in [2] of 167%. Moreover, the values for the z-score in [3] (setting [10]), in experiment [3] (setting [11]) and in experiment [3] (setting [12]) were -1.34, -1.35 and 0.21, respectively. In addition, the fluorescence slope is -0.447 (inactive) in experiment [5] and 0.00491 (inactive) in experiment [7]. In experiment [6], the NADPH fluorescence slope is -4.9e-05 (inactive). In addition, in [8], the call was inactive.

On to `COc1ccc(N2C(=O)C3C(C2=O)C2C=CC3C23CC3)c(OC)c1` (stereo unspecified), for which the cell count in experiment [1] stood at 517. Also, the inhibition in [1] was -4.2% (inactive); in experiment [2] it was 41.1% (inactive); in [4] it was 11.9% (inactive); in [9], 24.5% (inactive). The molecule also had a nuclei count in experiment [2] of 197%. In addition, the results for the z-score in experiment [3] (setting [10]), in [3] (setting [11]) and in experiment [3] (setting [12]) were 0.465, -0.843 and 1.05, respectively. The figures for the fluorescence slope in experiment [5] and in experiment [7] were -0.422 (inactive) and 0.00475 (inactive), respectively. Besides, in experiment [6], the NADPH fluorescence slope is -4.3e-05 (inactive). Besides, in [8], the call was inactive.

As to `O=C(Nc1ccccc1)c1cc(N2CCOCC2)nc2ccccc12`, the cell count in [1] amounted to 667. Besides, the inhibition in experiment [1] was -1.5% (inactive); in [2] it was -114% (inactive); in experiment [4], 6.51% (inactive); in [9], -0.488% (inactive). In experiment [2], this molecule registered a nuclei count of 149%. The z-score is 1.08 in experiment [3] (setting [10]), 1.33 in experiment [3] (setting [11]) and -0.63 in experiment [3] (setting [12]). In addition, the fluorescence slope in [5] is -0.419 (inactive); in experiment [7], 0.00579 (inactive). For the same molecule, the NADPH fluorescence slope in experiment [6] was -6.8e-05 (inactive). Further, the result in [8] was inactive.

On to `CSc1nc2sc3c(c2c2nnnn12)CCCC3`, for which the cell count in [1] was determined as 506. Also, the inhibition in experiment [1] is -14.9% (inactive); in [2] it was -77.3% (inactive); in experiment [4] it was -5.81% (inactive); in experiment [9], 31% (inactive). The molecule also returned a nuclei count in experiment [2] of 118%. Further, the z-score was 0.676 in experiment [3] (setting [10]), -0.0981 in experiment [3] (setting [11]) and -1.25 in experiment [3] (setting [12]). Besides, the fluorescence slope in experiment [5] is -0.455 (inactive); in experiment [7] it was 0.00421 (inactive). The NADPH fluorescence slope in experiment [6] is -7.9e-06 (inactive). The call in experiment [8] was inactive.

`Nc1c2c(nc3ccccc13)N(c1ccccc1)CC2`: the cell count in experiment [1] turned out to be 585. The inhibition in experiment [1] was 0.4% (inactive); in experiment [2] it was 60.7% (active); in experiment [4], -2.09% (inactive); in experiment [9], 15.7% (inactive). For the same molecule, the nuclei count in experiment [2] came to 92.9%. For the same molecule, the results for the z-score in experiment [3] (setting [10]), in experiment [3] (setting [11]) and in experiment [3] (setting [12]) were 0.356, -0.531 and -0.713, respectively. The fluorescence slope in [5] was -0.0969 (active); in experiment [7] it was 0.00425 (inactive). Besides, the NADPH fluorescence slope in experiment [6] was -1.3e-05 (inactive). In experiment [8], the outcome was “inactive; toxic”.

As to `Cc1c(C)n(C(=O)CSc2nccn2C)c2ccccc12`, in experiment [1], the cell count was 625. In addition, the inhibition was 8.3% (inactive) in [1], -34.7% (inactive) in [2], 1.63% (inactive) in experiment [4] and -7.86% (inactive) in experiment [9]. In addition, the nuclei count in experiment [2] was determined as 106%. Further, the z-score in experiment [3] (setting [10]) is -0.766; in experiment [3] (setting [11]) it was 1.61; in experiment [3] (setting [12]), 0.593. For the same molecule, the fluorescence slope was -0.416 (inactive) in experiment [5] and 0.00619 (inactive) in experiment [7]. In experiment [6], the NADPH fluorescence slope is -3.5e-05 (inactive). The result in experiment [8] was inactive.

Regarding `COc1ccc(/C(O)=C2/C(=O)C(=O)N(CCCN(C)C)C2c2ccc(C)o2)cc1Cl` (stereo unspecified), the cell count in experiment [1] is 709. Moreover, the inhibition in [1] is -8.3% (inactive); in [2] it was -108% (inactive); in [4], -6.48% (inactive); in [9], 18.3% (inactive). The molecule also had a nuclei count in experiment [2] of 146%. Further, the z-score in experiment [3] (setting [10]) is -0.0808; in experiment [3] (setting [11]), -0.238; in [3] (setting [12]), -0.0387. In addition, the fluorescence slope in experiment [5] was -0.48 (inactive); in experiment [7] it was 0.0051 (inactive). Besides, the NADPH fluorescence slope in experiment [6] was -4.6e-05 (inactive). In [8], the result was inactive.

As to `CCCn1c(SCC#N)nc2c(c1=O)C1(CCCC1)Cc1ccccc1-2`, the cell count in experiment [1] amounted to 547. The inhibition in [1] was -1.4% (inactive); in experiment [2], -10.8% (inactive); in experiment [4], 3.97% (inactive); in [9] it was -14.9% (inactive). In experiment [2], the nuclei count was found to be 185%. Besides, the z-score in experiment [3] (setting [10]) is -0.545; in experiment [3] (setting [11]) it was 0.717; in experiment [3] (setting [12]), -0.241. Also, the fluorescence slope was -0.402 (inactive) in experiment [5] and 0.00798 (inactive) in experiment [7]. Also, in [6], the NADPH fluorescence slope is -3.9e-05 (inactive). The molecule was classed as inactive in experiment [8].

With `CCOc1ccc(N2C(=O)CC(N)C2=O)cc1` (stereo unspecified), in experiment [1], the cell count was determined as 726. Further, the inhibition in experiment [1] was 11.3% (inactive); in experiment [2] it was 33.5% (inactive); in [4] it was -13.3% (inactive); in experiment [9], 19.4% (inactive). This molecule displayed a nuclei count in experiment [2] of 123%. In addition, the z-score in [3] (setting [10]) is -0.139; in experiment [3] (setting [11]) it was 1.28; in experiment [3] (setting [12]), 0.161. The fluorescence slope in experiment [5] is -0.462 (inactive); in [7] it was 0.00592 (inactive). In experiment [6], the NADPH fluorescence slope is -5.8e-05 (inactive). The outcome in experiment [8] was inactive.

`CC(C)=CCC(C)(C)CNC(=O)NC1CCCCC1`: the cell count in experiment [1] turned out to be 577. In addition, the inhibition in experiment [1] was -4.2% (inactive); in [2], -143% (inactive); in experiment [4], -0.584% (inactive); in experiment [9] it was 19.5% (inactive). The same molecule showed a nuclei count in [2] of 147%. The z-score in [3] (setting [10]) is -0.346; in experiment [3] (setting [11]) it was -0.203; in experiment [3] (setting [12]) it was -0.256. For the same molecule, the fluorescence slope is -0.459 (inactive) in experiment [5] and 0.00622 (inactive) in experiment [7]. For the same molecule, the NADPH fluorescence slope in experiment [6] was -0.000111 (inactive). Further, the molecule was classed as inactive in [8].
